MrgX1 allo act = human MrgX1 positive allosteric modulation, primary screen; MrgX1-HEK293, Fluo-4 calcium flux, FDSS; hits give high values; B-score at 10 µM; 310,000 tested, 0.63% active; AID 588675;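 active = plate-corrected calcium response at least 3 library SD above typical, normal starting fluorescence, not activating the receptor alone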;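 note: compound read alongside a low EC10 to EC30 dose of BAM8-22 agonist; peak minus trough fluorescence over baseline measured at the second addition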
Target sequence (Q96LB2 whole entry, looked up): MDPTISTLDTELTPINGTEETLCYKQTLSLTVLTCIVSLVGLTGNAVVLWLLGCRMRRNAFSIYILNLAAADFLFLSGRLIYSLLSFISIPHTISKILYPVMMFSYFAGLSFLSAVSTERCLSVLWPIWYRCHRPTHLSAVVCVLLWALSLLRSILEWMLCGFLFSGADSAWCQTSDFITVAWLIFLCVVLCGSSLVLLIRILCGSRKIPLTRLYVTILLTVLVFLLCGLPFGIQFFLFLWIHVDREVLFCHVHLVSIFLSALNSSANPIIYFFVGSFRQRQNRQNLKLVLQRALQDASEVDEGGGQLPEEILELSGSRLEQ
MrgX1 agonist = activates human MrgX1 receptor signaling | Q96LB2 | MrgX1-HEK293 cells, Fluo-4 calcium fluorescence, agonist mode; hits give high values | B-score at 10 µM | 310,000 tested, 0.44% active | AID 588627;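 active = calcium response B-score plate-corrected fluorescence ratio at least 3 library SD, with starting fluorescence B-score inside 5 SD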
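Test system: HEK293 cells stably expressing human MrgX1 receptor; amount: 15,000 cells per well; doses: compound delivered in addition one of three; times: overnight plating before 1 h dye loading; detection: Fluo-4 NW calcium-flux fluorescence, kinetic read; read-out basis: B-scored fluorescence response ratio; controls: positive and negative controls per plate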
RGS4 block = human RGS4 inhibition; B-score at 10 µM; P49798; AID 463165; 310,000 tested, 0.45% active; HEK293 M3R/RGS4 inducible, Fluo-4 calcium flux; hits give high values; triggered by carbachol at its EC20;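 active = B-score, a plate-corrected calcium signal, over three deviations above library mean, with baseline fluorescence within five deviations of library mean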;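 note: RGS4 expression induced by doxycycline in cells with stable M3 receptor; B-score is computed from the integrated fluorescence ratio over baseline after carbachol; higher B-score means a larger calcium signal and so more RGS4 inhibition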
RGS4 act = potentiators or activators of RGS4; AID 463111; B-score at 10 µM; HEK293 M3R/inducible RGS4, carbachol calcium flux Fluo4; hits give low values; 310,000 tested, 0.92% active;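 active = B-score of the integrated calcium signal more than 4 SD below the library mean, with starting fluorescence not abnormally high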;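 note: negative B-score means reduced calcium response which marks RGS4 activation or potentiation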
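System – HEK293 FlpIn-TREx cells, stable M3R, doxycycline-inducible RGS4 · Reagent – ECmax carbachol challenge · Times – compound preincubation 20 min at room temperature before agonist · Technique – Fluo4 fluorescence kinetic imaging of calcium · Measure – B score of integrated Fluo4 ratio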
MrgX1 antag = antagonists of human MrgX1 receptor. B-score at 10 µM. 310,000 tested, 1.3% active. MRGX1-HEK293 calcium flux, Fluo-4, BAM8-22 antagonism; hits give low values. Q96LB2;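 active = calcium-response B-score plate-corrected more than 3 library SD below zero, starting fluorescence within 5 deviations, no agonist response on first addition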;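 note: peak minus trough fluorescence over baseline after final BAM8-22 challenge near maximal dose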
RGS4 block valid = validation of RGS4 inhibitors; shares compounds with RGS4 block; HEK293 M3R/RGS4, carbachol calcium Fluo-4 fluorescence; carbachol added at its EC20; 0 = buffer wells, 100 = carbachol control; calcium response, % at 10 µM; 1,700 tested, 65% active; AID 492999;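 active = duplicate-averaged calcium response above the buffer-only control mean plus 5 SD of those controls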;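 note: integrated fluorescence ratio F max minus min over baseline F0; higher response in RGS4-induced cells means RGS4 inhibition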
RGS4 uninduced = non-induced cell nonspecific activity of RGS4 inhibitors. AID 493000. activity (percent), % at 10 µM. HEK293 M3R non-induced, carbachol calcium Fluo-4; submaximal (EC20) carbachol stimulus; buffer wells 0%, carbachol control wells 100%. 1,900 tested, 20% active. shares compounds with RGS4 block; call rule not given here;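 note: RGS4 induction absent so cells express M3R without RGS4; higher means more calcium signal and flags a non-specific hit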
M3R basal Ca ctr = signal in non-induced cells without carbachol, RGS4 inhibitor counter-screen; shares compounds with RGS4 block; HEK293 M3R/RGS4 non-induced, Fluo-4 calcium, no carbachol; normalised: buffer wells 0%, carbachol wells 100%; calcium response (agonist-mode artifact), % at 10 µM; 1,900 tested, 22% active; AID 493001;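 active = duplicate-averaged calcium rise in uninduced cells above buffer wells' mean plus 5 SD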
* marks the source's active call; other numbers are inactive results; i = inactive; · = no result given. An excerpt weighted towards active compounds, which were near 3.5% of everything screened.

SMILES	MrgX1 allo act	MrgX1 agonist	RGS4 block	RGS4 act	MrgX1 antag	RGS4 block valid	RGS4 uninduced	M3R basal Ca ctr
Cc1ccc(N2C(=O)CC(Sc3nc(C)cc(C)n3)C2=O)cc1 (stereo not given)	i	i	i	i	i	·	·	·
COC(=O)C1=C(C)N(C2CCCCC2)C(=O)/C1=C\c1cccs1	i	i	5.7*	i	i	10%*	i	i
O=C(NCc1cccc(Cl)c1)c1ccc(S(=O)(=O)Nc2cccc(C(F)(F)F)c2)cc1	i	i	i	i	i	i	i	i
O=C(/C=C/c1cccc(Cl)c1)c1ccc([N+](=O)[O-])o1	i	i	14*	i	i	18%*	34%*	7.0%*
O=C(CN1CCN(c2ccc(O)cc2)CC1)NC(c1ccccc1)c1ccccc1	i	i	13*	i	i	i	i	i
COc1cccc(-n2c(=O)[nH]cc(C(=O)Nc3ccc(NC(C)=O)cc3)c2=O)c1	i	i	i	i	i	·	·	·
CC1(C)CC(=O)C(C(C2=C(O)CC(C)(C)CC2=O)c2cccs2)C(=O)C1 (stereo not given)	i	i	5.7*	i	i	24%*	58%*	i
Cc1cccc2cc3cccc(C)c3nc12	i	i	i	i	i	·	·	·
COc1cccc(NC2=C(NCCO)C(=O)c3ccccc3C2=O)c1	i	i	i	i	i	·	·	·
CCC(C(=O)N1CCOCC1)n1nc(C)c2c(C)n(-c3ccccc3)nc2c1=O (stereo not given)	i	i	9*	i	i	5.0%*	i	i
N#CCSc1nc(N)c(C#N)c(C2CCCCC2)c1C#N	i	i	5.1*	i	i	16%*	50%*	i
FC(F)(F)c1cccc(-n2c(Cn3nnc4ccccc43)n[nH]c2=S)c1	i	i	i	i	i	·	·	·
Cc1sc2nc(CN(Cc3ccccc3)C(=O)NC3CCCCC3)[nH]c(=O)c2c1C	i	i	5.1*	i	i	i	i	i
CC(=O)c1ccc(OCCCN2CCCCC2)cc1	i	i	i	i	i	·	·	·
Cc1ccc(C)c(N(C(=O)c2snc(C(N)=O)c2N)C(C(=O)NCC2CCCO2)c2cccs2)c1 (stereo not given)	i	i	i	i	i	·	·	·
CC1CCCN(CCCNC(=O)c2ccc3c(c2)N(Cc2ccccc2F)C(=O)c2ccccc2S3(=O)=O)C1 (stereo not given)	i	i	i	i	i	·	·	·
Cc1ccc(NC(=O)CN(C)C(=O)Cn2cc(C(F)(F)F)cc(Cl)c2=O)cc1	i	i	5.5*	i	i	i	i	i
Cc1cc(CN(C)C(=O)c2ccc3nc(Cc4ccccc4F)oc3c2)on1	i	i	i	i	i	·	·	·
Cc1cccc(N2C(=O)/C(=C/c3ccccn3)SC2=S)c1	i	i	i	i	i	·	·	·
O=C1Nc2ccccc2C1=Nc1cccc([N+](=O)[O-])c1	i	i	i	i	i	·	·	·
CCCCn1c(C(C)NC(=O)CC)nc2ccccc21 (stereo not given)	i	i	i	i	i	·	·	·
CC1=C(C)CS(=O)N(S(=O)(=O)c2ccccc2)C1 (stereo not given)	i	i	i	i	i	·	·	·

Assay outcomes (PubChem BioAssay)
